Assay results published in ChEMBL document CHEMBL3872217, “Structure-guided discovery of thiazolidine-2,4-dione derivatives as a novel class of Leishmania major pteridine reductase 1 inhibitors” (Eur J Med Chem, 2016).
Calls of active or inactive are those of the source. No cut-off for these calls is given here.

Columns and labels:
[1] = target: T1, Pteridine reductase 1 (Leishmania major) (UniProt Q01782); experiment: Binding affinity to Leishmania major recombinant N-terminal hexa-His tagged PTR1 expressed in Escherichia coli BL21(DE3) assessed as change in melting temperature at 50 uM at pH 4.7 by SYPRO orange dye based thermal shift assay
T1 sequence (whole entry): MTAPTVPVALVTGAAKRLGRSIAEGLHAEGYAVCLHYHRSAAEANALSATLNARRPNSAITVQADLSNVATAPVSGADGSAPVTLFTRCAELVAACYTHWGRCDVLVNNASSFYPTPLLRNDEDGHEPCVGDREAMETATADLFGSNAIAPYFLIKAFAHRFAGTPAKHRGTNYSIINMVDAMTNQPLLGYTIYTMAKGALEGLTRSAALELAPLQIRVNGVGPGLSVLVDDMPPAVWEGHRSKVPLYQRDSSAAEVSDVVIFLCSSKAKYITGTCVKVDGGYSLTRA
Procedure, shortened: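 Recombinant LmPTR1 from E. coli BL21(DE3) with pET-LmPTR1, Ni-NTA purified. Protein 5 μM in 50 mM sodium acetate pH 4.7 with SYPRO Orange (excitation 492, emission 610 nm); compound 50 μM from 1 mM DMSO stock; reference wells with DMSO only. Melt 25–85 °C at 1 °C per min; Tm from Boltzmann sigmoidal fit; triplicate; ΔTm compared by Kruskal-Wallis.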

[2] = target: T1, Pteridine reductase 1 (Leishmania major); experiment: Inhibition of Leishmania major recombinant N-terminal hexa-His tagged PTR1 catalytic activity expressed in Escherichia coli BL21(DE3) at 50 uM using biopterin as substrate measured for 60 sec in presence of NADPH by UV-visible spectrophotometric method relative to control
Pteridine reductase 1 = target: T2, Pteridine reductase 1 (Leishmania major, UniProt Q01782); experiment: Inhibition of Leishmania major recombinant N-terminal hexa-His tagged PTR1 catalytic activity expressed in Escherichia coli BL21(DE3) using biopterin as substrate measured for 60 sec in presence of NADPH by UV-visible spectrophotometric method relative to control
T2 sequence (Q01782 whole entry): T1 sequence (whole entry)
Procedure, shortened: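 Spectrophotometric assay at 30 °C with purified recombinant LmPTR1 at 0.2 μM in 20 mM sodium citrate pH 4.7, with NADPH and biopterin cofactor/substrate. Compound added in 5% DMSO (v/v). NADPH consumption followed as the drop in absorbance at 340 nm over 60 s; triplicate. IC50 by non-linear regression over at least six inhibitor concentrations.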

[3] = target: T1, Pteridine reductase 1 (Leishmania major); experiment: Noncompetitive inhibition of Leishmania major recombinant N-terminal hexa-His tagged PTR1 catalytic activity expressed in Escherichia coli BL21(DE3) at 25 to 45 uM at pH 4.7 in presence of saturating concentration of biopterin and varying levels of NADPH by double-reciprocal plot analysis
Procedure, shortened: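 Inhibition mode measured under the 340 nm kinetic conditions (0.2 μM LmPTR1, 20 mM sodium citrate pH 4.7, 30 °C, 60 s). Biopterin held at saturating 40 μM; NADPH varied over 5.0, 7.5, 10.0, 20.0 and 40.0 μM at two fixed inhibitor concentrations. Analysed by double-reciprocal plots; means of at least three experiments.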

[4] = target: T1, Pteridine reductase 1 (Leishmania major); experiment: Effect on thermal stability of Leishmania major recombinant N-terminal hexa-His tagged PTR1 expressed in Escherichia coli BL21(DE3) by SYPRO orange dye based thermal shift assay
Procedure, shortened: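 Dose-response thermal stability run on Ni-NTA purified LmPTR1 (expressed from pET-LmPTR1 in E. coli BL21(DE3)) at 5 μM in 50 mM sodium acetate pH 4.7 with SYPRO Orange. Excitation 492 nm and emission 610 nm; ramp 25–85 °C, 1 °C per min. Tm taken from a Boltzmann sigmoidal fit against DMSO reference wells; done in triplicate.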

[5] = target: T1, Pteridine reductase 1 (Leishmania major); experiment: Noncompetitive inhibition of Leishmania major recombinant N-terminal hexa-His tagged PTR1 catalytic activity expressed in Escherichia coli BL21(DE3) assessed as decrease in thermal shift stabilization at 50 uM at pH 4.7 in presence of varying levels of NADPH and constant biopterin substrate concentration by SYPRO orange dye based assay
Procedure, shortened: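 Inhibition type probed by repeating the TSA screen (5 μM LmPTR1, 50 mM sodium acetate pH 4.7, SYPRO Orange, compound 50 μM) while varying NADPH at 0.0, 3.0, 6.25, 12.5 and 50 μM. Triplicate; ΔTm values compared by Kruskal-Wallis non-parametric ANOVA.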

| Structure (SMILES) | ΔTm [1] | inhibition [2] | IC50 (Pteridine reductase 1) | inhibition [3] | Activity [4] | inhibition [5] |
| --- | --- | --- | --- | --- | --- | --- |
| O=C1NC(=O)/C(=C/c2ccc(Cl)c(Cl)c2)S1 | 3.01 °C |  |  |  |  |  |
| O=C1NC(=O)/C(=C/c2ccc(Cl)cc2Cl)S1 | > 1 °C |  |  |  |  |  |
| O=C1NC(=O)/C(=C/c2c(F)cccc2Br)S1 | 1.7 °C | 36% | 589 µM |  |  |  |
| COc1ccc(Br)c(/C=C2\SC(=O)NC2=O)c1 | > 1 °C |  |  |  |  |  |
| O=C1NC(=O)/C(=C/c2cc(Cl)cc(Br)c2O)S1 | 11 °C | Active | 44.7 µM | Active | > 200 µM | Active |
| O=C1NC(=O)/C(=C/c2c(Cl)cccc2Cl)S1 | < 1 °C |  |  |  |  |  |
| O=C1NC(=O)/C(=C/c2cc(Cl)ccc2O)S1 | > 1 °C | Active | 75.9 µM |  | > 200 µM |  |
